SUMO Mot1 rescue: blocks SUMOylation pathway, rescuing yeast Mot1-301 growth; S. cerevisiae Mot1-301 growth rescue, ATP luminescence, 38.5C; percent above DMSO median, 100 means doubled; growth rescue, % at 18.8 µM; 1% of 320,000 active; AID 2716;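 active = every valid replicate shows activation above 250% relative to neutral control wells; inactive = the rest, any valid replicate at or below 250%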
KCNQ1 act: potentiates or activates the human KCNQ1 potassium channel; B-score at 10 µM; CHO-K1 KCNQ1, thallium flux FluxOR fluorescence; active compounds read high; 0.35% of 310,000 active;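 active = fluorescence ratio B-score, a plate-corrected score, at least three library SD, with initial intensity B-score within 5 SD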
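Material: CHO-K1 cells stably expressing KCNQ1. Medium: assay buffer for compound exposure, DMSO matched across wells. Reagent: K+/Tl+ depolarizing stimulus. Compound dosing: single-concentration screen. Times: 37 °C overnight plating, 90-min dark dye load, 20-min compound pretreatment. Technique: FluxOR Tl+ flux fluorescence.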
hERG rescue: hERG (human) protection from proarrhythmic block; CHO-hERG, FluxOR thallium flux, dofetilide IC70 present; 0.51% of 310,000 active; activation (rescue from dofetilide block), less the hit threshold, % at 10 µM; AID 1511;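 active = activation above the mean of controls blocked by dofetilide plus 5 SD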;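 note: thallium influx through hERG after potassium depolarization seen as dye fluorescence rise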
KCC2 mod: modulators of human KCC2 chloride dependent transport. KCC2 cells, thallium flux FluoZin-2 fluorescence. B-score of Tl+ flux slope (higher = more flux/activation; lower = inhibition) at 10 µM. 2.2% of 190,000 active. AID 1456;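 active = thallium flux slope and its plate-corrected score both differing from the plate sample mean at a set confidence after two filtering rounds, in either direction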;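 note: slope of fluorescence scaled to starting intensity during 10 to 20 s after thallium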
AI-2 QS mod: modulators of Vibrio harveyi AI-2 quorum sensing system | activity change, % at 7.5 µM | 0.4% of 300,000 active | AID 2094 | Vibrio harveyi JMH597 AI-2 luminescence/OD600 ratio, 9 h; active compounds read low; strain lacks LuxN and CqsS sensors; 0 = neutral-control median; in the data active = activity change below about -75%, passing the limit was not always enough;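 note: luminescence divided by OD600 gain over 9 h not by final OD600 alone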
KCNQ1 inh: inhibitors of human KCNQ1 potassium channel | B-score at 10 µM | AID 2642 | P51787 | CHO-K1 KCNQ1, FluxOR thallium flux fluorescence; active compounds read high | 1.3% of 310,000 active;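 active = compounds whose thallium flux B-score, printed positive for inhibition, exceeds three library SD while starting fluorescence stays within three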;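 note: channel opened by potassium depolarization with thallium stimulus after 20 min compound exposure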
KCNQ1 inh valid: reconfirmed blocker of the human KCNQ1 potassium channel. KCNQ1 cell line, FluxOR thallium flux fluorescence. 93% of 1,600 active. shares compounds with KCNQ1 inh. inhibition, % at 10 µM;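 active = primary screen active, with duplicate mean exceeding buffer control mean plus 3 SD of buffer wells, cut at about 28% in these data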
CHO KCNQ1 ctr: counter-screen for KCNQ1 inhibitors: effect in parental CHO cells; shares compounds with KCNQ1 inh; parental CHO-K1, FluxOR thallium flux fluorescence ratio; active compounds read low; zero means no signal rise above baseline; fluorescence ratio (Tl flux) at 10 µM; 21% of 1,600 active; AID 588366;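 active = mean of duplicate thallium-flux fluorescence ratios in parental host cells more than 5 SD below the buffer control mean, cut at about 0.38 in these data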;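 note: ratio is peak minus minimum fluorescence divided by baseline fluorescence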
KCNQ1 APC inh: confirmation of human KCNQ1 potassium channel inhibitors by electrophysiology; shares compounds with KCNQ1 inh; KCNQ1-CHO cells, automated patch clamp current; calls only at 10 µM; 20% of 490 active; AID 624120;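 active = KCNQ1 current drop exceeding 3 SD of negative control wells, seen in both duplicate runs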;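 note: steady state current during a 2 s step from -80 to +40 mV; negative values mean current inhibition and positive values mean potentiation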
KCNQ2 inh: rat KCNQ2 inhibition in KCNQ1 inhibitor specificity screen; shares compounds with KCNQ1 inh; KCNQ2 cells, FluxOR thallium flux fluorescence; inhibition, % at 10 µM; 71% of 1,600 active; AID 651746;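 active = mean percent inhibition of the KCNQ2 thallium signal more than 5 SD above the buffer-only control wells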;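 note: KCNQ2 expressed in CHO cells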
Target sequence (O88943 whole entry, looked up): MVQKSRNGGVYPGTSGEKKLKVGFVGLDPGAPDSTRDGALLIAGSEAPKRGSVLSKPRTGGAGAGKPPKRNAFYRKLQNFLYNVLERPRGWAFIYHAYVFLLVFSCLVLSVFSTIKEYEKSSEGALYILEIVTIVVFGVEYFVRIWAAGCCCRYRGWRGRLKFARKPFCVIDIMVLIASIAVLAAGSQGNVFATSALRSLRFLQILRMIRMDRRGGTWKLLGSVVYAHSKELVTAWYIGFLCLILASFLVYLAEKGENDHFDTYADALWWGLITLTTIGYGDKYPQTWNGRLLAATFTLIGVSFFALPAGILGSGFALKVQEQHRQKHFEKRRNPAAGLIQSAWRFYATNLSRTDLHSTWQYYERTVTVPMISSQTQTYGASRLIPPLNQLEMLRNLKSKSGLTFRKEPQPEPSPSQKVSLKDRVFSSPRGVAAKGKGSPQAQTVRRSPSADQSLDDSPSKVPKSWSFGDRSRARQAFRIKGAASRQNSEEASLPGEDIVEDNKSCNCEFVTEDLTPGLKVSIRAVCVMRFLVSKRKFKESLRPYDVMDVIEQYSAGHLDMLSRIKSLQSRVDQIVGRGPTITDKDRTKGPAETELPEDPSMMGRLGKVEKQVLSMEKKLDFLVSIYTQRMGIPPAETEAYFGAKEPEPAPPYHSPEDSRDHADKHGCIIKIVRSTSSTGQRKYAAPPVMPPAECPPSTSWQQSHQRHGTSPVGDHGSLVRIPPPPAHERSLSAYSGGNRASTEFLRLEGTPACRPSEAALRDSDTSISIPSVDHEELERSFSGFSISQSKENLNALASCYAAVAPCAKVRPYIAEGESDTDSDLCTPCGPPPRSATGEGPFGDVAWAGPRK
KCNQ1-KCNE1 inh: human KCNQ1/KCNE1 inhibition in KCNQ1 specificity screen | KCNQ1/KCNE1 cells, FluxOR thallium flux fluorescence | 77% of 1,600 active | shares compounds with KCNQ1 inh | inhibition, % at 10 µM;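 active = mean percent inhibition of duplicate wells above the buffer-only control mean plus 3 SD of those controls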
Of the large screens only hits and unclear results are named; the others gave an inactive call (follow-up assays come after a bar, where shown). Most compounds without a hit are left out; they make up all but 4.2% or so of the library.

Cc1cc(Cl)ccc1OC(C)C(=O)Nc1ccc(C(=O)Nc2ccccc2C(=O)O)cc1 (stereo not given)	KCNQ1 inh 9 (no result: KCC2 mod) | KCNQ1 inh valid 94 | CHO KCNQ1 ctr inactive | KCNQ1 APC inh inactive | KCNQ2 inh inactive | KCNQ1-KCNE1 inh 80%
CCc1cc(=S)n2c([nH]c3ccccc32)c1C#N	KCNQ1 inh 11 (no result: SUMO Mot1 rescue) | KCNQ1 inh valid 102.5 | CHO KCNQ1 ctr inactive | KCNQ1 APC inh inactive | KCNQ2 inh 112.0% | KCNQ1-KCNE1 inh 81.5%
O=C(Cc1c(C(=O)O)[nH]c2ccccc12)NCCN1CCN(c2ccccc2F)CC1	none
O=C(O)c1cccc(N2C(=O)c3ccc4c5c(ccc(c35)C2=O)C(=O)N(c2cccc(C(=O)O)c2)C4=O)c1	none
CCOC(=O)c1cnc2ccc(OCC)cc2c1N1CCN(c2ccccc2OC)CC1	KCNQ1 inh 11 | KCNQ1 inh valid 130 | CHO KCNQ1 ctr 0.33 | KCNQ2 inh 141% | KCNQ1-KCNE1 inh 182%
CC1CCC(C(C)C)C(OC(=O)Cn2c(-c3ccccc3)[n+](C)c3ccccc32)C1 (stereo not given)	none
COc1ccc([N+](=O)[O-])cc1NC(=O)C(C)Sc1nc(-c2ccccc2)cs1 (stereo not given)	none
COC(=O)c1ccc(NC(=O)c2cccc(Cl)c2)o1	none (no result: SUMO Mot1 rescue)
CCOC(=O)c1cc(-c2ccccc2)sc1NC(=O)CC(C)C	KCNQ1 inh 6 | KCNQ1 inh valid 100.0 | CHO KCNQ1 ctr 0.349 | KCNQ2 inh 127.0% | KCNQ1-KCNE1 inh 116.0%
Cc1ccc2nc(C)cc(C(=O)OCC(=O)Nc3cccnc3Cl)c2c1	none
O=C(NCCc1ccccc1)c1cccc(S(=O)(=O)NCc2ccccc2)c1	none (no result: KCC2 mod)
O=C(Nc1nncs1)c1cc(S(=O)(=O)N2CCCCC2)ccc1Cl	none (no result: KCC2 mod)
Cc1ccc(NC(=O)CSc2ncnc3ccccc23)cc1S(=O)(=O)N1CCCCCC1	KCNQ1 inh 6 | KCNQ1 inh valid 118 | CHO KCNQ1 ctr inactive | KCNQ1 APC inh inactive | KCNQ2 inh 127% | KCNQ1-KCNE1 inh 106%
O=C(c1ccc([N+](=O)[O-])s1)N1CCN(c2ccc(C(F)(F)F)cn2)CC1	none (no result: KCC2 mod)
S=C(NCCSCc1ccc(Cl)c(Cl)c1)Nc1ccccc1	KCNQ1 inh 11 (no result: KCC2 mod) | KCNQ1 inh valid 76 | CHO KCNQ1 ctr inactive | KCNQ2 inh 80% | KCNQ1-KCNE1 inh 65%
Cc1nn(-c2ccccc2)c2c1C(c1ccc(F)cc1F)C(C#N)=C(N)O2 (stereo not given)	KCNQ1 inh 7 | KCNQ1 inh valid 45 | CHO KCNQ1 ctr inactive | KCNQ2 inh inactive | KCNQ1-KCNE1 inh 52%
COc1ccc(N2CCN(c3ncnc4scc(-c5ccc(F)cc5)c34)CC2)cc1	KCNQ1 inh 8 (no result: KCC2 mod) | KCNQ1 inh valid 95.0 | CHO KCNQ1 ctr 0.361 | KCNQ2 inh 73.7% | KCNQ1-KCNE1 inh 103.5%
Cc1ccc(C)c(NC(=O)C[n+]2ccccc2)c1	none (no result: KCC2 mod)
CC(CCc1ccccc1)NC(=O)CSc1nc(N)cc(N)n1 (stereo not given)	none (no result: KCC2 mod)
CCc1cccc(OCC(=O)Nc2ccc(C)c(S(=O)(=O)N3CCCCCC3)c2)c1	KCNQ1 inh 10 (no result: KCC2 mod) | KCNQ1 inh valid 122 | CHO KCNQ1 ctr inactive | KCNQ1 APC inh inactive | KCNQ2 inh 116% | KCNQ1-KCNE1 inh 106%
CC(=O)Nc1sc(/C(C#N)=C/c2ccc(Cl)c(Cl)c2)nc1-c1ccc(C)cc1	KCNQ1 inh 16 (no result: SUMO Mot1 rescue) | KCNQ1 inh valid active | CHO KCNQ1 ctr 0.23 | KCNQ2 inh inactive | KCNQ1-KCNE1 inh inactive
Clc1ccc2nc3c4ccccc4cnn3c2c1	none
Cc1ccc(NC(=O)C2CCN(S(=O)(=O)c3ccc4c(c3)NC(=O)C(C)S4)CC2)cc1Cl (stereo not given)	KCNQ1 inh 17 (no result: KCC2 mod) | KCNQ1 inh valid 126.0 | CHO KCNQ1 ctr inactive | KCNQ1 APC inh inactive | KCNQ2 inh 91.7% | KCNQ1-KCNE1 inh 107.0%
CCOc1ccc(OCC)c(S(=O)(=O)NCc2ccccc2)c1	none (no result: KCC2 mod)
CCCCn1c(N)c(S(=O)(=O)c2ccc(C)cc2)c2nc3ccccc3nc21	KCNQ1 inh 14 | KCNQ1 inh valid 88 | CHO KCNQ1 ctr 0.38 | KCNQ2 inh 71% | KCNQ1-KCNE1 inh 93%
Cc1cc(=O)n(C)c2ccc(S(=O)(=O)N3CCOCC3)cc12	none (no result: KCC2 mod)
CCN(CC(=O)Nc1cc(S(=O)(=O)N2CCCCC2)ccc1Cl)Cc1ccccc1	KCNQ1 inh 11 (no result: KCC2 mod) | KCNQ1 inh valid 86.5 | CHO KCNQ1 ctr inactive | KCNQ2 inh 104.0% | KCNQ1-KCNE1 inh 136.5%
CCCCn1c(N)c(N(CC(C)C)C(=O)CSCc2ccc(Cl)c(Cl)c2)c(=O)[nH]c1=O	none (no result: KCC2 mod)
O=C(Nc1ccc(C(=O)O)cc1)/C(=C\c1cccc([N+](=O)[O-])c1)NC(=O)c1ccc(Br)o1	none (no result: KCC2 mod)
Cc1ccc(Cl)cc1N1CCN(S(=O)(=O)c2ccc3c(c2)OCCO3)CC1	KCNQ1 inh 7 | KCNQ1 inh valid 113 | CHO KCNQ1 ctr inactive | KCNQ2 inh 78% | KCNQ1-KCNE1 inh 128%
Cc1cccc(NC(=O)CCc2ccc(S(=O)(=O)NC3CCCCC3)cc2)c1	none
Nc1ncc(Br)cc1S(=O)(=O)Nc1cc(C(F)(F)F)cc(C(F)(F)F)c1	KCNQ1 inh 10 (no result: KCC2 mod) | KCNQ1 inh valid 107.5 | CHO KCNQ1 ctr inactive | KCNQ2 inh inactive | KCNQ1-KCNE1 inh inactive
Cc1ccc(C)c(N2C(=O)C3C4C=CC(CC4)C3C2=O)c1 (stereo not given)	none (no result: KCC2 mod)
CSc1nc2ccc(NS(=O)(=O)c3ccc(Cl)s3)cc2s1	KCNQ1 inh 7 | KCNQ1 inh valid 103.0 | CHO KCNQ1 ctr inactive | KCNQ2 inh inactive | KCNQ1-KCNE1 inh 69.5%
COc1ccc(OC)c(NC(=O)CCN2C(=O)c3cccc([N+](=O)[O-])c3C2=O)c1	none (no result: KCC2 mod)

Screening data from PubChem BioAssay.
